In brackets after ≈: the same amount, converted by molar mass.
Legend:
Cryptococcus neoformans [1] = assay: Antifungal activity against Cryptococcus neoformans ATCC 24067 after 48 to 72 hrs by broth microdilution method; type: functional
Procedure, shortened: (§1)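 CLSI M27-A3 broth microdilution. Isolates subcultured twice on SDA, 48 h at 35°C. Saline suspension adjusted to 70% transmittance at 530 nm, then diluted to 1-5 x10^3 cells/mL in RPMI with L-glutamine, 0.165 M MOPS, pH 7.0. Compounds in DMSO, tested at […]. 35°C for 48-72 h. MIC read visually as the lowest concentration giving an optically clear well.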

Vero = assay: Cytotoxicity against African green monkey Vero cells assessed as cell viability measured after 48 hrs by MTT assay; type: cell-based; details: Chlorocebus sabaeus
Procedure, shortened: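 VERO cells in D-MEM with 5% FBS, used up to 20 passages. Seeded 1 x 10^4 cells/well, pre-incubated 24 h at 37°C. Exposed 48 h at 37°C, 5% CO2, to eight nonserial dilutions from 100 to 0.0128 µM, with 0.5% DMSO control. MTT reduction read-out, corrected for background and blank. IC50 reported as median with 95% CI. Triplicate, two independent experiments.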

[2] = Cytotoxicity against C57BL/6 mouse peritoneal macrophages assessed as cell viability measured after 48 hrs by MTT assay; type: cell-based; details: C57BL/6, Peritoneal macrophage cell
Procedure, shortened: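 Thioglycollate-elicited peritoneal macrophages from male C57BL/6 mice, 6–8 weeks old, in RPMI with 10% FBS. Seeded 1 x 10^5 cells/well, pre-incubated 24 h at 37°C. Exposed 48 h at 37°C, 5% CO2, to eight nonserial dilutions from 100 to 0.0128 µM, with 0.5% DMSO control. MTT read-out, % inhibition versus DMSO control. IC50 reported as median with 95% CI. Triplicate, two independent experiments.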

[3] = Selectivity index, ratio of IC50 for African green monkey Vero cells to MIC for Cryptococcus neoformans ATCC 24067; type: toxicity, cell-based
[4] = Selectivity index, ratio of IC50 for C57BL/6 mouse peritoneal macrophages to MIC for Cryptococcus neoformans ATCC 24067
Procedure, shortened: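 SI = IC50/MIC. Thioglycollate-elicited peritoneal macrophages from C57BL/6 mice are seeded at 1 x 10^5/well. They are exposed for 48 h at 37°C to eight concentrations from 100 to 0.0128 µM. Viability read by MTT versus 0.5% DMSO control, triplicate in two experiments.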

[5] = test system: Cryptococcus bacillisporus; assay: Antifungal activity against Cryptococcus gattii ATCC 32608 after 48 to 72 hrs by broth microdilution method; type: functional
Procedure, shortened: (§2)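 CLSI M27-A3 broth microdilution in RPMI with L-glutamine, buffered to pH 7.0 with 0.165 M MOPS. Colonies grown twice on SDA, 48 h at 35°C. Inoculum set to 70% transmittance at 530 nm, then diluted to 1-5 x10^3 cells/mL. Test agents dissolved in DMSO, serially diluted, tested at 0.1 to 62.5 µM. Plates held at 35°C for 48-72 h. MIC is the lowest concentration giving an optically clear well, read visually against drug-free growth controls.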

[6] = test system: Cryptococcus gattii species complex; assay: Antifungal activity against Cryptococcus gattii 23/10993 after 48 to 72 hrs by broth microdilution method; type: functional, Cryptococcus bacillisporus; procedure, shortened: as §2
[7] = test system: Cryptococcus gattii species complex; assay: Ratio of compound MIC for Cryptococcus gattii 23/10993 in presence of amphotericin B to compound MIC for Cryptococcus gattii 23/10993 in absence of amphotericin B by checkerboard microtiter test; type: functional, Cryptococcus bacillisporus
Procedure, shortened: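 Checkerboard microdilution: eight two-fold dilutions of test compound (0.11 to 15.6 µM) crossed with amphotericin B (0.025 to 3.9 µM, in DMSO) or fluconazole (0.48 to 62.5 µM, in water). Inoculum per CLSI M27-A3 in RPMI-MOPS pH 7.0, 1-5 x10^3 cells/mL. Growth 48 to 72 h. Effective MIC is the combination concentration giving complete inhibition. FICs derived from MICs in combination versus alone.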

[8] = test system: Cryptococcus gattii species complex; assay: Antifungal activity against Cryptococcus gattii L28/02 after 48 to 72 hrs by broth microdilution method; type: functional, Cryptococcus bacillisporus; procedure, shortened: as §2
[9] = test system: Cryptococcus gattii species complex; assay: Antifungal activity against Cryptococcus gattii 547/OTTI-97-PI-10 after 48 to 72 hrs by broth microdilution method; type: functional, Cryptococcus bacillisporus; procedure, shortened: as §2
[10] = test system: Cryptococcus gattii species complex; assay: Antifungal activity against Cryptococcus gattii 135L/03 after 48 to 72 hrs by broth microdilution method; type: functional, Cryptococcus bacillisporus; procedure, shortened: as §2
[11] = test system: Cryptococcus gattii species complex; assay: Antifungal activity against Cryptococcus gattii 196L/03 after 48 to 72 hrs by broth microdilution method; type: functional, Cryptococcus bacillisporus; procedure, shortened: as §2
[12] = test system: Cryptococcus gattii species complex; assay: Antifungal activity against Cryptococcus gattii L27/01 after 48 to 72 hrs by broth microdilution method; type: functional, Cryptococcus bacillisporus; procedure, shortened: as §2
[13] = test system: Cryptococcus gattii species complex; assay: Antifungal activity against Cryptococcus gattii ICB181 after 48 to 72 hrs by broth microdilution method; type: functional, Cryptococcus bacillisporus; procedure, shortened: as §2
[14] = test system: Cryptococcus gattii species complex; assay: Antifungal activity against Cryptococcus gattii L24/01 after 48 to 72 hrs by broth microdilution method; type: functional, Cryptococcus bacillisporus; procedure, shortened: as §2
[15] = test system: Cryptococcus gattii species complex; assay: Antifungal activity against Cryptococcus gattii LMM818 after 48 to 72 hrs by broth microdilution method; type: functional, Cryptococcus bacillisporus; procedure, shortened: as §2
[16] = test system: Cryptococcus gattii species complex; assay: Antifungal activity against Cryptococcus gattii 1913ER after 48 to 72 hrs by broth microdilution method; type: functional, Cryptococcus bacillisporus; procedure, shortened: as §2
Cryptococcus neoformans [17] = assay: Antifungal activity against Cryptococcus neoformans ATCC 28957 after 48 to 72 hrs by broth microdilution method; type: functional; procedure, shortened: as §1
Cryptococcus neoformans [18] = assay: Antifungal activity against Cryptococcus neoformans ATCC 62066 after 48 to 72 hrs by broth microdilution method; type: functional
Cryptococcus neoformans [19] = assay: Antifungal activity against Cryptococcus neoformans CN31 after 48 to 72 hrs by broth microdilution method; type: functional; procedure, shortened: as §1
Cryptococcus neoformans [20] = assay: Antifungal activity against Cryptococcus neoformans 96806 after 48 to 72 hrs by broth microdilution method; type: functional; procedure, shortened: as §1
Cryptococcus neoformans [21] = assay: Antifungal activity against Cryptococcus neoformans 5396 after 48 to 72 hrs by broth microdilution method; type: functional; procedure, shortened: as §1
Cryptococcus neoformans [22] = assay: Antifungal activity against Cryptococcus neoformans LMM820 after 48 to 72 hrs by broth microdilution method; type: functional; procedure, shortened: as §1
Cryptococcus neoformans [23] = assay: Antifungal activity against Cryptococcus neoformans F10 after 48 to 72 hrs by broth microdilution method; type: functional; procedure, shortened: as §1
Cryptococcus neoformans [24] = assay: Antifungal activity against Cryptococcus neoformans 28JF after 48 to 72 hrs by broth microdilution method; type: functional; procedure, shortened: as §1
Cryptococcus neoformans [25] = assay: Antifungal activity against Cryptococcus neoformans VM-MCMMPI after 48 to 72 hrs by broth microdilution method; type: functional; procedure, shortened: as §1
Cryptococcus neoformans [26] = assay: Antifungal activity against Cryptococcus neoformans 27JF after 48 to 72 hrs by broth microdilution method; type: functional; procedure, shortened: as §1
Cryptococcus neoformans [27] = assay: Antifungal activity against Cryptococcus neoformans WP after 48 to 72 hrs by broth microdilution method; type: functional; procedure, shortened: as §1

MIC (Cryptococcus neoformans [1]): 1.9 µM (≈ 0.599 µg/mL)
MIC [5]: 2.9 µM (≈ 0.915 µg/mL)
MIC [6]: 2.6 µM (≈ 0.82 µg/mL)
MIC [8]: 4.2 µM (≈ 1.32 µg/mL)
MIC [9]: 2.6 µM (≈ 0.82 µg/mL)
MIC [10]: 2.6 µM (≈ 0.82 µg/mL)
MIC [11]: 2.9 µM (≈ 0.915 µg/mL)
MIC [12]: 2.2 µM (≈ 0.694 µg/mL)
MIC [13]: 1.4 µM (≈ 0.442 µg/mL)
MIC [14]: 2.9 µM (≈ 0.915 µg/mL)
MIC [15]: 4.5 µM (≈ 1.42 µg/mL)
MIC [16]: 2.2 µM (≈ 0.694 µg/mL)
MIC (Cryptococcus neoformans [17]): 2.2 µM (≈ 0.694 µg/mL)
MIC (Cryptococcus neoformans [18]): 1.9 µM (≈ 0.599 µg/mL)
MIC (Cryptococcus neoformans [19]): 1.9 µM (≈ 0.599 µg/mL)
MIC (Cryptococcus neoformans [20]): 1.9 µM (≈ 0.599 µg/mL)
MIC (Cryptococcus neoformans [21]): 2.2 µM (≈ 0.694 µg/mL)
MIC (Cryptococcus neoformans [22]): 3.2 µM (≈ 1.01 µg/mL)
MIC (Cryptococcus neoformans [23]): 2.2 µM (≈ 0.694 µg/mL)
MIC (Cryptococcus neoformans [24]): 3.5 µM (≈ 1.1 µg/mL)
MIC (Cryptococcus neoformans [25]): 2.2 µM (≈ 0.694 µg/mL)
MIC (Cryptococcus neoformans [26]): 3.5 µM (≈ 1.1 µg/mL)
MIC (Cryptococcus neoformans [27]): 3.2 µM (≈ 1.01 µg/mL)
Compound: COc1ccc(-c2csc(N/N=C/C3CCCCC3)n2)cc1
IC50 (Vero): > 100 µM
IC50 [2]: > 100 µM
selectivity ratio [3]: 52.6
Ratio [4]: 52.63
MFC [5]: 3.9 µM (≈ 1.23 µg/mL)
MFC [6]: 3.9 µM (≈ 1.23 µg/mL)
fractional inhibitory concentration index (FICI) [7]: 2.36
MFC [8]: 7.8 µM (≈ 2.46 µg/mL)
MFC [9]: 3.9 µM (≈ 1.23 µg/mL)
MFC [10]: 3.9 µM (≈ 1.23 µg/mL)
MFC [11]: 3.9 µM (≈ 1.23 µg/mL)
MFC [12]: 3.9 µM (≈ 1.23 µg/mL)
MFC [13]: 1.9 µM (≈ 0.599 µg/mL)
MFC [14]: 3.9 µM (≈ 1.23 µg/mL)
MFC [15]: 7.8 µM (≈ 2.46 µg/mL)
MFC [16]: 3.9 µM (≈ 1.23 µg/mL)
MFC (Cryptococcus neoformans [17]): 3.9 µM (≈ 1.23 µg/mL)
MFC (Cryptococcus neoformans [18]): 7.8 µM (≈ 2.46 µg/mL)
MFC (Cryptococcus neoformans [19]): 3.9 µM (≈ 1.23 µg/mL)
MFC (Cryptococcus neoformans [20]): 1.9 µM (≈ 0.599 µg/mL)
MFC (Cryptococcus neoformans [21]): 3.9 µM (≈ 1.23 µg/mL)
MFC (Cryptococcus neoformans [22]): 7.8 µM (≈ 2.46 µg/mL)
MFC (Cryptococcus neoformans [23]): 3.9 µM (≈ 1.23 µg/mL)
MFC (Cryptococcus neoformans [24]): 7.8 µM (≈ 2.46 µg/mL)
MFC (Cryptococcus neoformans [25]): 3.9 µM (≈ 1.23 µg/mL)
MFC (Cryptococcus neoformans [26]): 7.8 µM (≈ 2.46 µg/mL)
MFC (Cryptococcus neoformans [27]): 3.9 µM (≈ 1.23 µg/mL)

Source: ChEMBL document CHEMBL3616437, “Thiazole compounds with activity against Cryptococcus gattii and Cryptococcus neoformans in vitro” (Eur J Med Chem, 2015)
